# Laboratory results reported in ChEMBL document CHEMBL1149329, “Synthesis and biological activity of sulfonamide derivatives of epipodophyllotoxin” (J Med Chem, 2004).
# Several values for one entry are separate records, joined by “and”; a condition that tells them apart may be missing. Equal entries are not always repeated.
# Tests used:
# MDA-MB-231 = experiment: […] antiproliferative activity against MDA-MB-231 cell line; type: functional; conditions: Homo sapiens
# DU-145 = experiment: […] antiproliferative activity against DU-145 cell line; type: functional; conditions: Homo sapiens
# P388 [1] = experiment: Antitumor activity against P388 leukemia at dose range of 6.25-100 mg/kg on day 1, activity expressed as maximum tolerated dose; type: functional, Mus musculus
# HT-29 = experiment: […] antiproliferative activity against HT-29 cell line; type: functional; conditions: Homo sapiens
# NCI-H69 = experiment: […] antiproliferative activity against NCI-H69 cell line; type: functional; conditions: Homo sapiens
# P388 [2] = experiment: Median survival time of treated animals/median survival time of control animals; type: functional, Mus musculus
# L1210 [3] = experiment: Percent of L1210 cells in the G2+M phase of the cell cycle at a compound concentration of 2.5 uM; type: functional, Mus musculus
# Method in brief: (§1)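 L1210 cells (2.5 × 10⁵ cells/mL) were incubated for 21 h with compound at the stated concentration. Flow cytometry was run on 10⁴ cells per sample, and the percentage of cells in G2+M was recorded.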
# A549 [4] = experiment: Antitumor activity against A549 non small cell carcinoma at dose range of 70-100 mg/kg on day 14, 21, 28; activity expressed as maximum tolerated dose; type: functional, Homo sapiens
# Method in brief: (§2)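 A549 human lung tumour cells were implanted orthotopically, 10⁶ cells through the chest wall into the left pleural space of anaesthetised BALB/C nude mice. Once tumours were established, drug was given iv on days 14, 21 and 28 after tumour cell injection. The endpoint was life span, expressed as T/C (%) = median survival time of treated/control × 100. MTD was the dose causing no toxic death and/or no weight loss >20%.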
# P388 [5] = experiment: […] antiproliferative activity against P388 cell line; type: functional; conditions: Mus musculus
# Mus musculus = species on record: Mus musculus; experiment: Compound was evaluated for long-term survivors scored at day 60; 6/42; type: functional
# A549 [6] = experiment: […] antiproliferative activity against A549 cell line; type: functional; conditions: Homo sapiens
# K562 = experiment: […] antiproliferative activity against K-562 cell line; type: functional; conditions: Homo sapiens
# SK-N-MC = experiment: […] antiproliferative activity against SK-N-MC cell line; type: functional; conditions: Homo sapiens
# [7] = Median survival time of treated animals/median survival time of control animals; ranges from 122-131; type: functional; method in brief: as §2
# [8] = target: DNA topoisomerase II (Homo sapiens) (UniProt P11388+Q02880); experiment: Inhibition of human DNA Topoisomerase II mediated DNA cleavage through the stabilization of transient DAN/topoisomerase II cleavage complex; type: protein assay
# Method in brief: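 Supercoiled pBS DNA (0.1 μg) preincubated 15 min at 30 °C with drug at 50 μM in 50 mM Tris-HCl pH 7.5, 1 mM ATP, 120 mM KCl, 10 mM MgCl2, 0.5 mM DTT, 0.1 mM EDTA, BSA. Two units human topo II added, 30 min at 30 °C. SDS/proteinase K digestion 30 min at 55 °C. 1% agarose gel with ethidium bromide; linear DNA percentage read, mean of three independent experiments.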
# KB 3-1 = experiment: In vitro antiproliferative activity against KB-3-1 cell line; conditions: Homo sapiens
# IGROV-1 = experiment: […] antiproliferative activity against IGROV1 cell line; type: functional; conditions: Homo sapiens
# A-431 = experiment: […] antiproliferative activity against A431 cell line; type: functional; conditions: Homo sapiens
# L1210 [9] = experiment: Percent of L1210 cells in the G2+M phase of the cell cycle at a compound concentration of 0.5 uM; type: functional, Mus musculus; method in brief: as §1
# P388 [10] = experiment: Antitumor activity against P388 leukemia at dose range of 12.5-200 mg/kg on day 1, activity expressed as maximum tolerated dose; type: functional, Mus musculus
# P388 [11] = experiment: Evaluated for long-term survivors scored at day 60; 0/6; type: functional, Mus musculus
# L1210 [12] = experiment: Inhibitory concentration required to reduce 50 percent L1210 cell growth; type: functional, cell-based; conditions: Mus musculus
# Method in brief: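 L1210 cells were grown in RPMI 1640 with 10% fetal calf serum, 2 mM glutamine, antibiotics and 10 mM HEPES (pH 7.4). Cells were exposed to compound for 48 h. MTT was then added for 4 h at 37 °C, and formazan was dissolved in DMSO and read at 540 nm. IC50 is the concentration reducing OD by 50%, from linear regression on the linear part of the curve. Triplicate.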
# L1210 [13] = experiment: Percent of L1210 cells in the G2+M phase of the cell cycle at a compound concentration of 0.25 uM; type: functional, Mus musculus; method in brief: as §1
# A549 [14] = experiment: Antitumor activity against A549 non small cell carcinoma at dose range of 1.56-6.25 mg/kg on day 14, 21, 28; activity expressed as maximum tolerated dose; type: functional, Homo sapiens; method in brief: as §2
# P388 [15] = experiment: Antitumor activity against P388 leukemia at dose range of 1.56-25 mg/kg on day 1, activity expressed as maximum tolerated dose; type: functional, Mus musculus
# [16] = Median survival time of treated animals/median survival time of control animals; ranges from 126-159; type: functional; method in brief: as §2
# L1210 [17] = experiment: Percent of L1210 cells in the G2+M phase of the cell cycle at a compound concentration of 0.1 uM; type: functional, Mus musculus; method in brief: as §1
# L1210 [18] = experiment: Percent of L1210 cells in the G2+M phase of the cell cycle at a compound concentration of 0.2 uM; type: functional, Mus musculus; method in brief: as §1
# L1210 [19] = experiment: Percent of L1210 cells in the G2+M phase of the cell cycle at a compound concentration of 10 uM; type: functional, Mus musculus; method in brief: as §1
# L1210 [20] = experiment: Percent of L1210 cells in the G2+M phase of the cell cycle at a compound concentration of 1 uM; type: functional, Mus musculus; method in brief: as §1
# L1210 [21] = experiment: Percent of L1210 cells in the G2+M phase of the cell cycle at a compound concentration of 50 uM; type: functional, Mus musculus; method in brief: as §1
# A549 [22] = experiment: Antitumor activity against A549 non small cell carcinoma at dose range of 6.25-25 mg/kg on day 14, 21, 28; activity expressed as maximum tolerated dose; type: functional, Homo sapiens; method in brief: as §2
structure (smiles),measurement,setting,value
COc1cc([C@@H]2c3cc4c(cc3[C@@H](O[C@@H]3O[C@@H]5CO[C@@H](C)O[C@H]5[C@H](O)[C@H]3O)[C@H]3COC(=O)[C@H]23)OCO4)cc(OC)c1O [ETOPOSIDE],IC50,MDA-MB-231,600 nM
same,IC50,DU-145,2370 nM
same,MTD,P388 [1],100
same,IC50,HT-29,2370 nM
same,IC50,NCI-H69,1190 nM
same,T/C,P388 [2],233%
same,Effect,L1210 [3],80%
same,MTD,A549 [4],70
same,IC50,P388 [5],29.8 nM
same,LTS,Mus musculus,6
same,IC50,A549 [6],664 nM
same,IC50,K562,522 nM
same,IC50,SK-N-MC,275 nM
same,T/C,[7],131%
same,Activity,[8],50
same,IC50,KB 3-1,566 nM
same,IC50,IGROV-1,984 nM
same,IC50,A-431,591 nM
COc1cc([C@@H]2c3cc4c(cc3[C@@H](NS(=O)(=O)N3CCCCC3)[C@H]3COC(=O)[C@H]23)OCO4)cc(OC)c1O,Effect,L1210 [9],77%
same,MTD,P388 [10],200
same,T/C,P388 [2],121%
same,LTS,P388 [11],0
same,Activity,[8],34
same,IC50,L1210 [12],120 nM
COc1cc([C@@H]2c3cc4c(cc3[C@@H](NS(=O)(=O)c3ccc(N=[N+]=[N-])cc3)[C@H]3COC(=O)[C@H]23)OCO4)cc(OC)c1O,Effect,L1210 [9],69%
same,Activity,[8],9
same,IC50,L1210 [12],210 nM
COc1cc([C@@H]2c3cc4c(cc3[C@@H](NS(=O)(=O)CCCCl)[C@H]3COC(=O)[C@H]23)OCO4)cc(OC)c1O,Effect,L1210 [13],66%
same,Activity,[8],14
same,IC50,L1210 [12],45 nM
COc1cc([C@@H]2c3cc4c(cc3[C@@H](NS(=O)(=O)N3CCN(C)CC3)[C@H]3COC(=O)[C@H]23)OCO4)cc(OC)c1O,MTD,A549 [14],6.25
same,T/C,P388 [2],229%
same,MTD,P388 [15],12.5
same,LTS,P388 [11],0
same,Activity,[8],45
same,IC50,L1210 [12],48 nM
same,T/C,[16],159%
same,Effect,L1210 [17],84%
COc1cc([C@@H]2c3cc4c(cc3[C@@H](NS(=O)(=O)c3ccc(N)cc3)[C@H]3COC(=O)[C@H]23)OCO4)cc(OC)c1O,Effect,L1210 [18],75%
same,Activity,[8],0
same,IC50,L1210 [12],340 nM
COc1cc([C@@H]2c3cc4c(cc3[C@@H](NS(=O)(=O)c3sc(NC(C)=O)nc3C)[C@H]3COC(=O)[C@H]23)OCO4)cc(OC)c1O,Effect,L1210 [19],68%
same,Activity,[8],7
same,IC50,L1210 [12],3600 nM
CCCCCCCCS(=O)(=O)N[C@@H]1c2cc3c(cc2[C@@H](c2cc(OC)c(O)c(OC)c2)[C@H]2C(=O)OC[C@@H]21)OCO3,Effect,L1210 [20],76%
same,Activity,[8],35
same,IC50,L1210 [12],250 nM
COc1cc([C@@H]2c3cc4c(cc3[C@@H](NS(=O)(=O)CCCN)[C@H]3COC(=O)[C@H]23)OCO4)cc(OC)c1O,Activity,[8],45
same,IC50,L1210 [12],2500 nM
same,Effect,L1210 [21],75%
COc1cc([C@@H]2c3cc4c(cc3[C@@H](NS(=O)(=O)CCCN=[N+]=[N-])[C@H]3COC(=O)[C@H]23)OCO4)cc(OC)c1O,Activity,[8],32
same,IC50,L1210 [12],35 nM
COc1cc([C@@H]2c3cc4c(cc3[C@@H](NS(=O)(=O)N(C)C)[C@H]3COC(=O)[C@H]23)OCO4)cc(OC)c1O,Effect,L1210 [13],66%
same,MTD,P388 [10],100
same,T/C,P388 [2],192% and 133%
same,LTS,P388 [11],0
same,Activity,[8],44
same,IC50,L1210 [12],37 nM
same,MTD,A549 [22],6.25
